Here are results for 18 molecules from PubChem BioAssay.

The source made the active and inactive calls.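 The calls were made as follows, unless noted: active = viability at or below 30% in both replicate assays; inconclusive = viability at or below 30% in just one of the two assays; inactive = the rest.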

A short description of experiment [1]: reduced viability of SK-BR-3 breast cancer cells – cell-based, 24 h, human, pilot screen (AID 572;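 active = viability at or below 10% of carrier control in both of two separate runs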;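 also: compound exposure lasted between 18 and 24 h rather than exactly 24 h; 100% = carrier-treated control wells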). As to conditions: SK-BR-3 viability, CellTiter-Glo luminescence, at 10 µM, stronger effect = lower value. On the technique in general: Cellular ATP, detected with luciferase, serves as a proxy for viable cell number.
The nature of experiment [2]: HUVEC growth inhibition – cell-based, human, primary screen (AID 575).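 Also: 100% = median of untreated cell wells with 0.1% DMSO on each plate.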 To be noted: HUVEC proliferation, CellTiter-Glo luminescence, 72 h; at 10 µM; stronger effect = lower value. Put shortly:
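Test system: primary human umbilical vein endothelial cells; medium: endothelial basal medium with 2% FBS plus growth supplements; dosing: 10 µM compound only; times: 72 h treatment at 37 °C; signal: CTG luminescence; read-out: % viability relative to median vehicle-well signal on each plate; control set: vehicle and MePR control wells; plate: 384-well, collagen-coated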

The nature of experiment [3]: H69AR cell proliferation blockers – human, duplicate replicates, primary screen (AID 580;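 active = viability at or under a set limit in both replicates, limit being median viability minus 3 SD, cut at about 48% in these data, passing the limit was not always enough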;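 also: 100% = mean luminescence of untreated wells and 0% = no signal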). As to conditions: H69AR lung tumor cells viability, ATP luminescence, 72 h; at 10 µM; stronger effect = lower value.
A short description of experiment [4]: MRP1 drug-resistance reversers in H69AR cells – cell-based, doxorubicin co-treatment, pilot screen (AID 601;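 active = viability loss from added drug above about 55%, and viability with drug at most 40%, in both replicates, limit read from the data, passing the limit was not always enough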). To be noted: CellTiter-Glo, 72 h, at 10 µM; for differential viability (reversal): stronger effect = higher value.
Experiment [5] is described as follows: yeast transport mutant growth inhibition pilot in 384-well plates, post-Golgi transport modulator project (AID 636; in the data active = inhibition above about 31%). To be noted: absorbance 615 nm, about 18 h, stronger effect = higher value.
The nature of experiment [6]: growth suppression of yeast trafficking mutant, preliminary HTS, modulators of trafficking downstream of Golgi apparatus project, 1536-format plate, OD 615 nm (AID 637; in the data active = inhibition above about 30%). To be noted: yeast transport mutant growth, absorbance 615 nm, 18 h; stronger effect = higher value.
Setting [7] is: H69AR cells + 2 uM doxorubicin, measured here: viability with 2 uM doxorubicin, stronger effect = lower value.
Where [8] appears, read: H69AR cells, compound alone cytotoxicity.

Turning to `C=CCOC(=O)CC(NC(=O)c1ccccc1)c1ccccc1` (centres undefined), the viability was 110% (inactive) in experiment [1]; 108% (inactive) in experiment [2]; 105% (inactive) in experiment [3]; 85.3% in experiment [4] (setting [7]); 105% in experiment [4] (setting [8]). The differential viability (reversal) in experiment [4] (H69AR cells + 2 uM doxorubicin) is 19.7% (inactive). The inhibition in experiment [5] was -3.73% (inactive); in experiment [6] it was -5.45% (inactive).
Turning to `COc1cccc(N2C(=O)N(c3ccccc3Cl)C3CS(=O)(=O)CC32)c1` (centres undefined), the viability was 93% (inactive) in experiment [1]; 106% (inactive) in experiment [2]; 98% (inactive) in experiment [3]; 88.7% in experiment [4] (setting [7]); 98% in experiment [4] (setting [8]). Further, in experiment [4] (H69AR cells + 2 uM doxorubicin), the differential viability (reversal) is 9.28% (inactive). Also, the values for the inhibition in experiment [5] and in experiment [6] were -6.71% (inactive) and 3.45% (inactive), respectively.
With `COc1cccc(NC(=O)N2CCCC2C(=O)Nc2ccc3c(c2)OCO3)c1` (centres undefined), the viability in experiment [1] was 106% (inactive); in experiment [2], 114% (inactive); in experiment [3], 96.3% (inactive); in experiment [4] (setting [7]), 80.2%; in experiment [4] (setting [8]) it was 96.3%. Further, the differential viability (reversal) in experiment [4] (H69AR cells + 2 uM doxorubicin) was 16.1% (inactive). Further, the inhibition in experiment [5] is -5.33% (inactive); in experiment [6] it was -4.55% (inactive).
Take `C1CCN=C(Nc2nc3c(s2)CCCC3)CC1`: the viability in experiment [1] was 104% (inactive); in experiment [2], 109% (inactive); in experiment [3] it was 89.4% (inactive); in experiment [4] (setting [7]), 81.9%; in experiment [4] (setting [8]), 89.4%. Also, in experiment [4] (H69AR cells + 2 uM doxorubicin), the differential viability (reversal) was 7.56% (inactive). In addition, the inhibition in experiment [5] is -5.6% (inactive); in experiment [6], -1.45% (inactive).
On to `COc1ccc(NC(=O)c2oc3ccccc3c2NC(=O)c2ccco2)cc1`, for which the viability in experiment [1] was 90% (inactive); in experiment [2] it was 88.8% (inactive); in experiment [3], 78.4% (inactive); in experiment [4] (setting [7]), 78.8%; in experiment [4] (setting [8]) it was 78.4%. Further, in experiment [4] (H69AR cells + 2 uM doxorubicin), the differential viability (reversal) is -0.385% (inactive). Besides, the results for the inhibition in experiment [5] and in experiment [6] were -4.59% (inactive) and -4.92% (inactive), respectively.
Take `CC1Oc2ccccc2N(CC(=O)NCc2cccs2)C1=O` (centres undefined): the viability in experiment [1] is 77% (inactive); in experiment [2], 98.8% (inactive); in experiment [3], 108% (inactive); in experiment [4] (setting [7]) it was 94.5%; in experiment [4] (setting [8]) it was 108%. For the same molecule, in experiment [4] (H69AR cells + 2 uM doxorubicin), the differential viability (reversal) is 13.8% (inactive). The inhibition in experiment [5] was -6.71% (inactive); in experiment [6] it was -0.91% (inactive).
For `COc1ccc(CCN2CC(O)=C(c3nc4ccccc4c(=O)[nH]3)C2=N)cc1OC`, the viability was 105% (inactive) in experiment [1]; 85.6% (inactive) in experiment [2]; 80.8% (inactive) in experiment [3]; 85.6% in experiment [4] (setting [7]); 80.8% in experiment [4] (setting [8]). Besides, the differential viability (reversal) in experiment [4] (H69AR cells + 2 uM doxorubicin) is -4.8% (inactive). Further, the figures for the inhibition in experiment [5] and in experiment [6] were -1.95% (inactive) and 1.8% (inactive), respectively.
Regarding `O=C(Cn1c(-c2cncs2)nc2ccccc21)NC1CCCC1`, the viability in experiment [1] was 96% (inactive); in experiment [2], 103% (inactive); in experiment [3], 106% (inactive); in experiment [4] (setting [7]), 86.5%; in experiment [4] (setting [8]) it was 106%. The differential viability (reversal) in experiment [4] (H69AR cells + 2 uM doxorubicin) is 19.1% (inactive). Also, the figures for the inhibition in experiment [5] and in experiment [6] were -4.05% (inactive) and 5.09% (inactive), respectively.
As to `O=C(NCc1cccnc1)c1cccc(C(F)(F)F)c1`, the viability in experiment [1] is 87% (inactive); in experiment [2], 109% (inactive); in experiment [3], 112% (inactive); in experiment [4] (setting [7]), 95.7%; in experiment [4] (setting [8]), 112%. In experiment [4] (H69AR cells + 2 uM doxorubicin), the differential viability (reversal) is 16% (inactive). Also, the inhibition is -5.34% (inactive) in experiment [5] and 6.55% (inactive) in experiment [6].
With `CCN1C(=O)CC(N2CCC(Nc3ccc(F)cc3)CC2)C1=O` (centres undefined), the viability in experiment [1] is 78% (inactive); in experiment [2], 93.5% (inactive); in experiment [3], 92.3% (inactive); in experiment [4] (setting [7]), 90.3%; in experiment [4] (setting [8]) it was 92.3%. For the same molecule, the differential viability (reversal) in experiment [4] (H69AR cells + 2 uM doxorubicin) is 1.94% (inactive). The inhibition in experiment [5] was -0.65% (inactive); in experiment [6] it was -0.98% (inactive).
For the molecule `CCN(CC(=O)NC1CCS(=O)(=O)C1)C(=O)C(c1ccccc1)c1ccccc1` (centres undefined), the viability in experiment [1] is 119% (inactive); in experiment [2], 102% (inactive); in experiment [3], 102% (inactive); in experiment [4] (setting [7]), 88.2%; in experiment [4] (setting [8]), 102%. Also, the differential viability (reversal) in experiment [4] (H69AR cells + 2 uM doxorubicin) was 14.2% (inactive). Moreover, the figures for the inhibition in experiment [5] and in experiment [6] were -5.14% (inactive) and -2.91% (inactive), respectively.
For the molecule `CN(C)C(=O)COc1ccc2cc(-c3ccccc3)c(=O)oc2c1`, the viability in experiment [1] was 93% (inactive); in experiment [2], 98.1% (inactive); in experiment [3], 90.7% (inactive); in experiment [4] (setting [7]) it was 92.9%; in experiment [4] (setting [8]) it was 90.7%. Moreover, the differential viability (reversal) in experiment [4] (H69AR cells + 2 uM doxorubicin) is -2.2% (inactive). Also, the inhibition was -7.12% (inactive) in experiment [5] and -4.18% (inactive) in experiment [6].
Consider `CCOCC(O)CS(=O)Cc1ccccc1` (centres undefined), for which the viability in experiment [1] was 111% (inactive); in experiment [2], 113% (inactive); in experiment [3], 98.5% (inactive); in experiment [4] (setting [7]) it was 76.4%; in experiment [4] (setting [8]) it was 98.5%. In addition, the differential viability (reversal) in experiment [4] (H69AR cells + 2 uM doxorubicin) was 22.1% (inactive). Further, the inhibition in experiment [5] was -6.67% (inactive); in experiment [6], -4.55% (inactive).
Take `CC(=O)Nc1ccc(Cc2ccncc2)cc1`: the viability was 105% (inactive) in experiment [1]; 90.2% (inactive) in experiment [2]; 96.1% (inactive) in experiment [3]; 87.3% in experiment [4] (setting [7]); 96.1% in experiment [4] (setting [8]). In addition, the differential viability (reversal) in experiment [4] (H69AR cells + 2 uM doxorubicin) is 8.84% (inactive). In addition, the inhibition in experiment [5] is -4.8% (inactive); in experiment [6], -4.36% (inactive).
With `COC(=O)c1ccccc1NC(=O)C12CCC(C)(C(=O)O1)C2(C)C` (centres undefined), the viability was 84% (inactive) in experiment [1]; 87.6% (inactive) in experiment [2]; 90.5% (inactive) in experiment [3]; 76.8% in experiment [4] (setting [7]); 90.5% in experiment [4] (setting [8]). Moreover, the differential viability (reversal) in experiment [4] (H69AR cells + 2 uM doxorubicin) is 13.7% (inactive). Moreover, the inhibition in experiment [5] is -6.58% (inactive); in experiment [6], 0% (inactive).
With `COC(=O)c1ccccc1NC(=O)C1CC=CCC1C(=O)O` (centres undefined), the viability in experiment [1] was 117% (inactive); in experiment [2], 99.7% (inactive); in experiment [3] it was 84.8% (inactive); in experiment [4] (setting [7]), 83.3%; in experiment [4] (setting [8]), 84.8%. In addition, the differential viability (reversal) in experiment [4] (H69AR cells + 2 uM doxorubicin) was 1.5% (inactive). For the same molecule, the inhibition in experiment [5] is -9.73% (inactive); in experiment [6], -0.81% (inactive).
On to `Cc1ccc(-c2nc3cc(NC(=O)C(C)C)ccc3o2)cc1C`, for which the viability in experiment [1] was 80% (inactive); in experiment [2], 51.8% (inactive); in experiment [3], 72.9% (inactive); in experiment [4] (setting [7]) it was 69.9%; in experiment [4] (setting [8]), 72.9%. The differential viability (reversal) in experiment [4] (H69AR cells + 2 uM doxorubicin) was 2.97% (inactive). Also, the inhibition in experiment [5] is -4.66% (inactive); in experiment [6], -8.55% (inactive).
Take `Cc1ccc2nc(NC(=O)C3CCCN(S(=O)(=O)c4cccc5nonc45)C3)sc2c1` (centres undefined): the viability in experiment [1] was 97.5% (inactive); in experiment [2], 71.6% (inactive); in experiment [3], 76% (inactive); in experiment [4] (setting [7]), 90.8%; in experiment [4] (setting [8]) it was 76%. The differential viability (reversal) in experiment [4] (H69AR cells + 2 uM doxorubicin) was -14.8% (inactive). Also, the inhibition in experiment [5] was -4.34% (inactive); in experiment [6], 1.17% (inactive).

In general, viability refers to a read-out of living cells in per cent, often relative to untreated cells. As usually defined, the inhibition is the change of the read-out against control, counted positive when it falls.
